The results in this text go back to ChEMBL document CHEMBL5120934, “Development of Urea-Bond-Containing Michael Acceptors as Antitrypanosomal Agents Targeting Rhodesain” (ACS Med Chem Lett, 2022).

The structures appear in SMILES notation. pEC50: −log10 of the molar value.

The target in one assay is Rhodesain (Trypanosoma brucei rhodesiense) (UniProt Q95PM0). Put plainly: Binding affinity to recombinant Trypanosoma brucei rhodesiense rhodesain assessed as Kinact using Cbz-Phe-Arg-AMC as fluorogenic substrate measured for 10 mins every 30 seconds by fluorescence microplate reader assay.
Rhodesain (Trypanosoma brucei rhodesiense), sequence (Q95PM0 1-450): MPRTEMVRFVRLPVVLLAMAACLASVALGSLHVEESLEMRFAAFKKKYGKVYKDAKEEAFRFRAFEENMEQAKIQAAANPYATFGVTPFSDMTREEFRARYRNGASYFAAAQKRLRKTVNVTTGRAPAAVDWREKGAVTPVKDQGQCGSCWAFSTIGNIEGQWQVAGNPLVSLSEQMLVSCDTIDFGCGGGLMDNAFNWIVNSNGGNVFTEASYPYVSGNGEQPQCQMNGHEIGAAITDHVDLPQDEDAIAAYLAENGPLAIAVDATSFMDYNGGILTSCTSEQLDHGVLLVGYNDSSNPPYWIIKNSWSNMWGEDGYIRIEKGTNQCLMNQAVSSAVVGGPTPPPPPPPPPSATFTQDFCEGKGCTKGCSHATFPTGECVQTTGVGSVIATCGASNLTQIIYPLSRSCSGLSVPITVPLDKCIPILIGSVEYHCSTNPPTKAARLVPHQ
Conditions: not given
In outline: (§1)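 Rhodesain activity was followed fluorogenically with the substrate Cbz-Phe-Arg-AMC. Inhibitors were serially diluted and assayed down to the concentration giving minimal inhibition. Irreversible inhibition was characterized by Ki and kinact (the rate of covalent E-I complex formation), and k2nd was calculated as kinact/Ki.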
As for `CC(=O)/C=C/[C@H](CCc1ccccc1)NC(=O)[C@H](Cc1ccccc1)NC(=O)Nc1ccc(Cl)cc1C`, the Kinact came to 0.0053 min⁻¹.

Consider `CC(=O)/C=C/[C@H](CCc1ccccc1)NC(=O)[C@H](Cc1ccccc1)NC(=O)Nc1ccc(C)cc1`, for which the Kinact stood at 0.0023 min⁻¹.

For the compound `COc1ccc(NC(=O)N[C@@H](Cc2ccccc2)C(=O)N[C@H](/C=C/C(C)=O)CCc2ccccc2)cc1`, the Kinact amounted to 0.0059 min⁻¹.

Consider `CC(=O)/C=C/[C@H](CCc1ccccc1)NC(=O)[C@H](Cc1ccccc1)NC(=O)Nc1cccc2ccccc12`, for which the Kinact was determined as 0.0084 min⁻¹.

For `CC(=O)/C=C/[C@H](CCc1ccccc1)NC(=O)[C@H](Cc1ccccc1)NC(=O)Nc1ccccc1`, the Kinact was 0.0021 min⁻¹.

Regarding `CC(=O)/C=C/[C@H](CCc1ccccc1)NC(=O)[C@H](Cc1ccccc1)NC(=O)Nc1c(F)cccc1F`, the Kinact came out at 0.0022 min⁻¹.

As to `CC(=O)/C=C/[C@H](CCc1ccccc1)NC(=O)[C@H](Cc1ccccc1)NC(=O)Nc1ccc(F)cc1`, the Kinact came to 0.0021 min⁻¹.

As to `CC(=O)/C=C/[C@H](CCc1ccccc1)NC(=O)[C@H](Cc1ccccc1)NC(=O)Nc1ccc(Cl)cc1`, the Kinact turned out to be 0.0023 min⁻¹.

Consider `CC(=O)/C=C/[C@H](CCc1ccccc1)NC(=O)[C@H](CC(C)C)NC(=O)Nc1ccc(C)cc1`, for which the Kinact was determined as 0.0042 min⁻¹.

Turning to `CC(=O)/C=C/[C@H](CCc1ccccc1)NC(=O)[C@H](CC(C)C)NC(=O)Nc1ccc(Cl)cc1C`, the Kinact was 0.0123 min⁻¹.

Regarding `CC(=O)/C=C/[C@H](CCc1ccccc1)NC(=O)[C@H](Cc1ccccc1)NC(=O)Nc1ccc(Cl)cc1C(F)(F)F`, the Kinact was found to be 0.006 min⁻¹.

For another assay the target is unchanged. The assay can be described thus: Binding affinity to recombinant Trypanosoma brucei rhodesiense rhodesain assessed as binding constant measured at second inhibition step using Cbz-Phe-Arg-AMC as fluorogenic substrate measured for 10 mins every 30 seconds by fluorescence microplate reader assay.
Conditions: not given
In outline:
as §1
For `CC(=O)/C=C/[C@H](CCc1ccccc1)NC(=O)[C@H](Cc1ccccc1)NC(=O)Nc1ccc(Cl)cc1C`, the K is 14700 10^3/M/min.

As for `CC(=O)/C=C/[C@H](CCc1ccccc1)NC(=O)[C@H](Cc1ccccc1)NC(=O)Nc1ccc(C)cc1`, the K is 10400 10^3/M/min.

For the compound `CC(=O)/C=C/[C@H](CCc1ccccc1)NC(=O)[C@H](Cc1ccccc1)NC(=O)Nc1ccccc1`, the K is 16700 10^3/M/min.

For the compound `CC(=O)/C=C/[C@H](CCc1ccccc1)NC(=O)[C@H](CC(C)C)NC(=O)Nc1ccc(C)cc1`, the K is 10400 10^3/M/min.

In the case of `CC(=O)/C=C/[C@H](CCc1ccccc1)NC(=O)[C@H](CC(C)C)NC(=O)Nc1ccc(Cl)cc1C`, the K is 14000 10^3/M/min.

For the next assay the target is unchanged. The assay can be described thus: Inhibition of Trypanosoma brucei rhodesiense rhodesain expressed in pichia pastoris assessed as binding constant measured at second inhibition step using Z-Phe-Arg-N-methylcoumarin as substrate by fluorometric assay.
Conditions: not given
`CN1CCN(C(=O)N[C@@H](Cc2ccccc2)C(=O)N[C@H](/C=C/S(=O)(=O)c2ccccc2)CCc2ccccc2)CC1` [K-777]: the K was 9000 10^3/M/min.

The target is the same in the next assay. Put plainly: Inhibition of Trypanosoma brucei rhodesiense rhodesain at 0.1 uM using Cbz-Phe-Arg-AMC as fluorogenic substrate measured for 10 mins every 30 seconds by fluorescence microplate reader assay.
Conditions: not given
In outline:
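Single-concentration fluorogenic screen against rhodesain with the substrate Cbz-Phe-Arg-AMC, each compound at 0.1 μM. DMSO served as the negative control and E-64 as the positive control. The read-out was percentage inhibition.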
Compound `CC(=O)/C=C/[C@H](CCc1ccccc1)NC(=O)[C@H](Cc1ccccc1)NC(=O)Nc1ccc(Cl)cc1C` registered an inhibition of more than 80%.

`CC(=O)/C=C/[C@H](CCc1ccccc1)NC(=O)[C@H](Cc1ccccc1)NC(=O)Nc1ccc(C)cc1` yielded an inhibition of more than 80%.

As to `COc1ccc(NC(=O)N[C@@H](Cc2ccccc2)C(=O)N[C@H](/C=C/C(C)=O)CCc2ccccc2)cc1`, the inhibition is more than 80%.

`CC(=O)/C=C/[C@H](CCc1ccccc1)NC(=O)[C@H](Cc1ccccc1)NC(=O)Nc1cccc2ccccc12` returned an inhibition of more than 80%.

As for `CC(=O)/C=C/[C@H](CCc1ccccc1)NC(=O)[C@H](Cc1ccccc1)NC(=O)Nc1ccccc1`, the inhibition is more than 80%.

`CC(=O)/C=C/[C@H](CCc1ccccc1)NC(=O)[C@H](Cc1ccccc1)NC(=O)Nc1c(F)cccc1F` yielded an inhibition of more than 80%.

With `CC(=O)/C=C/[C@H](CCc1ccccc1)NC(=O)[C@H](Cc1ccccc1)NC(=O)Nc1ccc(F)cc1`, the inhibition is more than 80%.

In the case of `CC(=O)/C=C/[C@H](CCc1ccccc1)NC(=O)[C@H](Cc1ccccc1)NC(=O)Nc1ccc(Cl)cc1`, the inhibition was more than 80%.

Take `CC(=O)/C=C/[C@H](CCc1ccccc1)NC(=O)[C@H](Cc1ccccc1)NC(=O)Nc1ccc(Cl)cc1C(F)(F)F`: the inhibition was more than 80%.

A further assay has as its target Replicase polyprotein 1ab (Severe acute respiratory syndrome coronavirus 2) (UniProt P0DTD1). Put plainly: Inhibition of C-terminal His-tagged SARS-CoV-2 MPro expressed in Escherichia coli BL21(DE3) at 100 uM using Dabcyl-KTSAVLQSGFRKME-Edans as fluorogenic substrate incubated for 10 mins by FRET assay.
Conditions: not given
In outline: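 Single-concentration preliminary screen of viral main protease at 100 μM. Read-out is percentage inhibition of protease activity. No follow-up dilution series or mode-of-inhibition kinetics were run.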
As for `CC(=O)/C=C/[C@H](CCc1ccccc1)NC(=O)[C@H](Cc1ccccc1)NC(=O)Nc1ccc(Cl)cc1C`, the inhibition came to 33%.

With `CC(=O)/C=C/[C@H](CCc1ccccc1)NC(=O)[C@H](Cc1ccccc1)NC(=O)Nc1ccc(C)cc1`, the inhibition came to 33%.

Compound `COc1ccc(NC(=O)N[C@@H](Cc2ccccc2)C(=O)N[C@H](/C=C/C(C)=O)CCc2ccccc2)cc1` registered an inhibition of 33%.

On to `CC(=O)/C=C/[C@H](CCc1ccccc1)NC(=O)[C@H](Cc1ccccc1)NC(=O)Nc1cccc2ccccc12`, for which the inhibition turned out to be 33%.

Compound `CC(=O)/C=C/[C@H](CCc1ccccc1)NC(=O)[C@H](Cc1ccccc1)NC(=O)Nc1ccccc1` registered an inhibition of 33%.

Compound `CC(=O)/C=C/[C@H](CCc1ccccc1)NC(=O)[C@H](Cc1ccccc1)NC(=O)Nc1c(F)cccc1F` showed an inhibition of 33%.

`CC(=O)/C=C/[C@H](CCc1ccccc1)NC(=O)[C@H](Cc1ccccc1)NC(=O)Nc1ccc(F)cc1` came in with an inhibition of 33%.

In turn, `CC(=O)/C=C/[C@H](CCc1ccccc1)NC(=O)[C@H](Cc1ccccc1)NC(=O)Nc1ccc(Cl)cc1` displayed an inhibition of 33%.

`CC(=O)/C=C/[C@H](CCc1ccccc1)NC(=O)[C@H](Cc1ccccc1)NC(=O)Nc1ccc(Cl)cc1C(F)(F)F` yielded an inhibition of 33%.

The next assay concerns Trypanosoma brucei. The assay can be described thus: Antitrypanosomal activity against bloodstream form of Trypanosoma brucei. In kind it is functional. Conditions: read-out: ED50 (the source's name).
For the compound `CN1CCN(C(=O)N[C@@H](Cc2ccccc2)C(=O)N[C@H](/C=C/S(=O)(=O)c2ccccc2)CCc2ccccc2)CC1` [K-777], the pEC50 is 6.05.
